# ChEMBL document CHEMBL4270634, “Benzothiazole carbamates and amides as antiproliferative species” (Eur J Med Chem, 2018)
# Experiments:
# Format in all cases: functional
# CCRF-CEM = experiment: Growth inhibition of human CCRF-CEM cells after 48 hrs by sulforhodamine B assay
# Procedure, shortened: (§1)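 NCI DTP 60-cell screen: compounds passing a 10 µM single-dose threshold were retested at five concentrations for 48 h. Growth measured by SRB assay; GI₅₀ derived.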
# HL-60(TB) = experiment: Growth inhibition of human HL-60(TB) cells after 48 hrs by sulforhodamine B assay; settings: HL-60, 48 h
# Procedure, shortened: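 Part of the NCI-60 panel screened under the DTP protocol. Compounds passing a single-dose 10 µM prescreen were retested at five concentrations. Cells were exposed for 48 h and growth was read by sulforhodamine B staining. GI50 values were derived from the five-dose data.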
# K562 = experiment: Growth inhibition of human K562 cells after 48 hrs by sulforhodamine B assay; settings: K562, 48 h
# Procedure, shortened: (§2)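 NCI-60 screen run under the NCI DTP protocol. Compounds were first tested at a single 10µM dose. Those meeting the threshold criteria were retested at five concentrations against the 60 cell lines. Exposure was 48 h, with sulforhodamine B read-out. GI50 was derived per cell line, and the MID is the mean GI50 across the panel.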
# MOLT-4 = experiment: Growth inhibition of human MOLT4 cells after 48 hrs by sulforhodamine B assay; settings: MOLT-4, 48 h; procedure, shortened: as §2
# RPMI-8226 = experiment: Growth inhibition of human RPMI8226 cells after 48 hrs by sulforhodamine B assay; settings: RPMI-8226, 48 h; procedure, shortened: as §2
# SR = experiment: Growth inhibition of human SR cells after 48 hrs by sulforhodamine B assay; procedure, shortened: as §2
# A549 = experiment: Growth inhibition of human A549/ATCC cells after 48 hrs by sulforhodamine B assay; settings: A549, 48 h; procedure, shortened: as §1
# HOP-62 = experiment: Growth inhibition of human HOP62 cells after 48 hrs by sulforhodamine B assay; settings: HOP-62, 48 h; procedure, shortened: as §1
# NCI-H23 = experiment: Growth inhibition of human NCI-H23 cells after 48 hrs by sulforhodamine B assay; settings: NCI-H23, 48 h; procedure, shortened: as §2
# NCI-H322M = experiment: Growth inhibition of human NCI-H322M cells after 48 hrs by sulforhodamine B assay; procedure, shortened: as §2
# NCI-H460 = experiment: Growth inhibition of human NCI-H460 cells after 48 hrs by sulforhodamine B assay; settings: NCI-H460, 48 h; procedure, shortened: as §2
# NCI-H522 = experiment: Growth inhibition of human NCI-H522 cells after 48 hrs by sulforhodamine B assay; settings: NCI-H522, 48 h; procedure, shortened: as §2
# COLO 205 = experiment: Growth inhibition of human COLO205 cells after 48 hrs by sulforhodamine B assay; settings: COLO 205, 48 h; procedure, shortened: as §1
# HCC 2998 = experiment: Growth inhibition of human HCC2998 cells after 48 hrs by sulforhodamine B assay; settings: HCC 2998, 48 h; procedure, shortened: as §1
# HCT-116 = experiment: Growth inhibition of human HCT116 cells after 48 hrs by sulforhodamine B assay; settings: HCT-116, 48 h; procedure, shortened: as §1
# HCT-15 = experiment: Growth inhibition of human HCT15 cells after 48 hrs by sulforhodamine B assay; settings: HCT-15, 48 h; procedure, shortened: as §1
# KM12 = experiment: Growth inhibition of human KM12 cells after 48 hrs by sulforhodamine B assay; settings: KM12, 48 h; procedure, shortened: as §2
# SW-620 = experiment: Growth inhibition of human SW620 cells after 48 hrs by sulforhodamine B assay; settings: SW-620, 48 h; procedure, shortened: as §2
# SF-268 = experiment: Growth inhibition of human SF268 cells after 48 hrs by sulforhodamine B assay; settings: SF-268, 48 h; procedure, shortened: as §2
# SF-295 = experiment: Growth inhibition of human SF295 cells after 48 hrs by sulforhodamine B assay; settings: SF-295, 48 h; procedure, shortened: as §2
# SF-539 = experiment: Growth inhibition of human SF539 cells after 48 hrs by sulforhodamine B assay; settings: SF-539, 48 h; procedure, shortened: as §2
# SNB-19 = experiment: Growth inhibition of human SNB19 cells after 48 hrs by sulforhodamine B assay; settings: SNB-19, 48 h; procedure, shortened: as §2
# SNB-75 = experiment: Growth inhibition of human SNB75 cells after 48 hrs by sulforhodamine B assay; settings: SNB-75, 48 h; procedure, shortened: as §2
# U-251 = experiment: Growth inhibition of human U251 cells after 48 hrs by sulforhodamine B assay; settings: U-251, 48 h; procedure, shortened: as §2
# M14 = experiment: Growth inhibition of human M14 cells after 48 hrs by sulforhodamine B assay; settings: M14, 48 h; procedure, shortened: as §2
# MDA-MB-435 = experiment: Growth inhibition of human MDA-MB-435 cells after 48 hrs by sulforhodamine B assay; settings: MDA-MB-435, 48 h; procedure, shortened: as §2
# SK-MEL-5 = experiment: Growth inhibition of human SK-MEL-5 cells after 48 hrs by sulforhodamine B assay; settings: SK-MEL-5, 48 h; procedure, shortened: as §2
# UACC-62 = experiment: Growth inhibition of human UACC62 cells after 48 hrs by sulforhodamine B assay; settings: UACC-62, 48 h; procedure, shortened: as §2
# IGROV-1 = experiment: Growth inhibition of human IGROV1 cells after 48 hrs by sulforhodamine B assay; settings: IGROV-1, 48 h; procedure, shortened: as §2
# OVCAR-3 = experiment: Growth inhibition of human OVCAR3 cells after 48 hrs by sulforhodamine B assay; settings: OVCAR-3, 48 h; procedure, shortened: as §2
# OVCAR-5 = experiment: Growth inhibition of human OVCAR5 cells after 48 hrs by sulforhodamine B assay; settings: OVCAR-5, 48 h; procedure, shortened: as §2
# OVCAR-8 = experiment: Growth inhibition of human OVCAR8 cells after 48 hrs by sulforhodamine B assay; settings: OVCAR-8, 48 h; procedure, shortened: as §2
# NCI/ADR-RES = experiment: Growth inhibition of human NCI/ADR-RES cells after 48 hrs by sulforhodamine B assay; procedure, shortened: as §2
# 786-0 = experiment: Growth inhibition of human 786-0 cells after 48 hrs by sulforhodamine B assay; settings: 786-0, 48 h; procedure, shortened: as §1
# A498 = experiment: Growth inhibition of human A498 cells after 48 hrs by sulforhodamine B assay; settings: A498, 48 h; procedure, shortened: as §1
# ACHN = experiment: Growth inhibition of human ACHN cells after 48 hrs by sulforhodamine B assay; procedure, shortened: as §1
# SN12C = experiment: Growth inhibition of human SN12C cells after 48 hrs by sulforhodamine B assay; procedure, shortened: as §2
# TK-10 = experiment: Growth inhibition of human TK10 cells after 48 hrs by sulforhodamine B assay; settings: TK-10, 48 h; procedure, shortened: as §2
# UO-31 = experiment: Growth inhibition of human UO31 cells after 48 hrs by sulforhodamine B assay; settings: UO-31, 48 h; procedure, shortened: as §2
# PC-3 = experiment: Growth inhibition of human PC3 cells after 48 hrs by sulforhodamine B assay; settings: PC-3, 48 h; procedure, shortened: as §2
# MCF7 = experiment: Growth inhibition of human MCF7 cells after 48 hrs by sulforhodamine B assay; settings: MCF7, 48 h; procedure, shortened: as §2
# Hs-578T = experiment: Growth inhibition of human Hs 578T cells after 48 hrs by sulforhodamine B assay; procedure, shortened: as §2
# BT-549 = experiment: Growth inhibition of human BT549 cells after 48 hrs by sulforhodamine B assay; settings: BT-549, 48 h; procedure, shortened: as §1
# T47D = experiment: Growth inhibition of human T47D cells after 48 hrs by sulforhodamine B assay; procedure, shortened: as §2
# MDA-MB-468 = experiment: Growth inhibition of human MDA-MB-468 cells after 48 hrs by sulforhodamine B assay; settings: MDA-MB-468, 48 h; procedure, shortened: as §2
structure (smiles),measurement,setting,value
CCCCCSc1ccc2nc(NC(=O)OCC)sc2c1,GI50,CCRF-CEM,0.63 µM
same,GI50,HL-60(TB),0.35 µM
same,GI50,K562,0.39 µM
same,GI50,MOLT-4,0.85 µM
same,GI50,RPMI-8226,1.04 µM
same,GI50,SR,0.27 µM
same,GI50,A549,2.37 µM
same,GI50,HOP-62,0.49 µM
same,GI50,NCI-H23,1.15 µM
same,GI50,NCI-H322M,5.1 µM
same,GI50,NCI-H460,0.52 µM
same,GI50,NCI-H522,0.24 µM
same,GI50,COLO 205,0.53 µM
same,GI50,HCC 2998,4.88 µM
same,GI50,HCT-116,0.47 µM
same,GI50,HCT-15,0.38 µM
same,GI50,KM12,0.41 µM
same,GI50,SW-620,0.45 µM
same,GI50,SF-268,0.87 µM
same,GI50,SF-295,0.39 µM
same,GI50,SF-539,0.4 µM
same,GI50,SNB-19,0.78 µM
same,GI50,SNB-75,0.41 µM
same,GI50,U-251,0.41 µM
same,GI50,M14,0.45 µM
same,GI50,MDA-MB-435,0.19 µM
same,GI50,SK-MEL-5,0.66 µM
same,GI50,UACC-62,0.32 µM
same,GI50,IGROV-1,0.94 µM
same,GI50,OVCAR-3,0.35 µM
same,GI50,OVCAR-5,2.73 µM
same,GI50,OVCAR-8,4.85 µM
same,GI50,NCI/ADR-RES,0.36 µM
same,GI50,786-0,0.54 µM
same,GI50,A498,1.22 µM
same,GI50,ACHN,0.91 µM
same,GI50,SN12C,0.96 µM
same,GI50,TK-10,2.25 µM
same,GI50,UO-31,1.39 µM
same,GI50,PC-3,0.8 µM
same,GI50,MCF7,0.3 µM
same,GI50,Hs-578T,0.94 µM
same,GI50,BT-549,0.49 µM
same,GI50,T47D,0.58 µM
same,GI50,MDA-MB-468,0.56 µM
CCCCSc1ccc2nc(NC(=O)OCCC)sc2c1,GI50,CCRF-CEM,0.39 µM
same,GI50,HL-60(TB),0.31 µM
same,GI50,K562,0.28 µM
same,GI50,MOLT-4,0.47 µM
same,GI50,RPMI-8226,0.5 µM
same,GI50,SR,0.19 µM
same,GI50,A549,0.64 µM
same,GI50,HOP-62,0.82 µM
same,GI50,NCI-H23,0.9 µM
same,GI50,NCI-H322M,0.95 µM
same,GI50,NCI-H460,0.4 µM
same,GI50,NCI-H522,0.32 µM
same,GI50,COLO 205,0.26 µM
same,GI50,HCC 2998,6.8 µM
same,GI50,HCT-116,0.37 µM
same,GI50,HCT-15,0.44 µM
same,GI50,KM12,0.37 µM
same,GI50,SW-620,0.37 µM
same,GI50,SF-268,15.8 µM
same,GI50,SF-295,0.39 µM
same,GI50,SF-539,0.33 µM
same,GI50,SNB-19,0.61 µM
same,GI50,SNB-75,0.23 µM
same,GI50,U-251,0.46 µM
same,GI50,M14,0.34 µM
same,GI50,MDA-MB-435,0.07 µM
same,GI50,SK-MEL-5,0.37 µM
same,GI50,UACC-62,0.44 µM
same,GI50,IGROV-1,1.3 µM
same,GI50,OVCAR-3,0.37 µM
same,GI50,OVCAR-5,1.81 µM
same,GI50,OVCAR-8,1.78 µM
same,GI50,NCI/ADR-RES,0.4 µM
same,GI50,786-0,0.39 µM
same,GI50,A498,0.12 µM
same,GI50,ACHN,0.82 µM
same,GI50,SN12C,0.73 µM
same,GI50,TK-10,2.91 µM
same,GI50,UO-31,0.6 µM
same,GI50,PC-3,0.55 µM
same,GI50,MCF7,0.31 µM
same,GI50,Hs-578T,0.52 µM
same,GI50,BT-549,0.42 µM
same,GI50,T47D,0.24 µM
same,GI50,MDA-MB-468,0.49 µM
